Experimental data as given in publication PMC7810645 (Targeted Oncology, 2020).
Like-named read-outs stand apart in the source and are kept apart here.

Tests used:
[1] = tested on: patients with recurrent, platinum-sensitive ovarian cancer; conditions: niraparib 300 mg daily + bevacizumab 15 mg/kg d1 q21d vs niraparib 300 mg daily alone; cited from earlier work
[2] = tested on: patients; conditions: cited from earlier work
[3] = tested on: PARP1; conditions: read-out: IC50, enzymatic activity of PARP1; cited from earlier work
[4] = tested on: PARP2; conditions: read-out: IC50, enzymatic activity of PARP2; cited from earlier work
[5] = tested on: PARP enzymes at sites of DNA damage; conditions: cited from earlier work
[6] = tested on: patients with high-grade epithelial ovarian, fallopian tube, or primary peritoneal cancer; format: in vivo, human
Summary of the method: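 Patients had newly diagnosed stage IIIB–IV disease, ECOG 0–1 and no prior anticancer therapy. All received six cycles of carboplatin AUC 5 plus paclitaxel 175 mg/m2 and bevacizumab, each d1 q21d. Oral maintenance drug began within 9 weeks, continuous BID in 28-day cycles, first dose 7 days before bevacizumab. Three-patient cohorts (Fibonacci triplets). DLTs were assessed over the first two cycles, with AEs graded by CTCAE v4.03.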

[7] = Rucaparib plasma pharmacokinetics in patients; format: in vivo, human; conditions: for AUC(0-t) / Tmax / Cmax: human, plasma, oral; for Tmax: mean (±SD)
Summary of the method: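 Oral dosing was 400, 500 or 600 mg BID. Cycle 1 blood was drawn on day −7 (first dose, before bevacizumab), day 1 (bevacizumab infusion) and day 21, at 1, 2, 3, 4, 6, 8 and 24 h post-dose. Plasma was assayed by validated HPLC-MS. Day −7 yielded Cmax, Tmax and AUC0–8h, and days 1/21 gave steady-state Cmax, Cmin and AUC, all by noncompartmental analysis. Summaries were mean, SD, CV, median and geometric mean.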

[8] = tested on: patients; conditions: rucaparib 600 mg BID single agent, ARIEL3; cited from earlier work
[9] = steady state, day 1 (bevacizumab infusion), 400 mg BID, n 3
[10] = steady state, day 1 (bevacizumab infusion), 500 mg BID, n 3
[11] = steady state, day 1 (bevacizumab infusion), 600 mg BID, n 3
[12] = steady state, day 21, with bevacizumab, 400 mg BID, n 2
[13] = steady state, day 21, with bevacizumab, 500 mg BID, n 3
[14] = steady state, day 21, with bevacizumab, 600 mg BID, n 2
[15] = rucaparib 400 mg BID (n = 3) + bevacizumab
[16] = rucaparib 500 mg BID (n = 3) + bevacizumab
[17] = rucaparib 600 mg BID (n = 3) + bevacizumab

NC(=O)c1cccc2cn(-c3ccc([C@@H]4CCCNC4)cc3)nc12 [niraparib]
PFS adjusted hazard ratio [1]: 0.35
incidence of thrombocytopenia and hypertension ([2]; vs olaparib or rucaparib): higher incidence

Cn1ncnc1[C@H]1c2n[nH]c(=O)c3cc(F)cc(c23)N[C@@H]1c1ccc(F)cc1 [talazoparib]
potency for DNA trapping [5]: more potent DNA trapping abilities

bevacizumab
most frequent bevacizumab-related AE ([6]; combination with rucaparib): hypertension

CNCc1ccc(-c2[nH]c3cc(F)cc4c3c2CCNC4=O)cc1 [rucaparib]
range of trough concentrations ([7]; 400 mg BID): 1.5 to 1.6 µg/mL
range of trough concentrations ([7]; 500 mg BID): 1.8 to 2.0 µg/mL
range of trough concentrations ([7]; 600 mg BID): 1.6 to 2.1 µg/mL
dose proportionality of plasma exposure ([7]; 400-600 mg BID): approximately dose proportional
Cmax and AUC at steady state (days 1 and 21) relative to day −7 ([7]; all dose levels): two to three times higher
Cmin, mean (±SD) ([7]; first administration, day −7, 400 mg BID, n 3): 200 ± 100 ng/mL
Cmin, mean (±SD) ([7]; first administration, day −7, 500 mg BID, n 3): 400 ± 100 ng/mL
Cmin, mean (±SD) ([7]; first administration, day −7, 600 mg BID, n 3): 300 ± 200 ng/mL
AUC(0-t) ([7]; 400 mg): 3400 ± 800 ng·h/mL
Tmax ([7]; 400 mg, first administration, day −7, 400 mg BID, n 3): 3.4 ± 0.7 h
AUC(0-t) ([7]; 500 mg): 4700 ± 1900 ng·h/mL
Cmax ([7]; 500 mg): 900 ± 600 ng/mL
Tmax ([7]; 500 mg, steady state, day 21, with bevacizumab, 500 mg BID, n 3): 2 ± 1 h
AUC(0-t) ([7]; 600 mg): 4900 ± 1600 ng·h/mL
Cmax ([7]; 600 mg): 1000 ± 200 ng/mL
Tmax ([7]; 600 mg, first administration, day −7, 600 mg BID, n 3): 3.4 ± 1.2 h
Tmax [7, 9]: 4.6 ± 2.9 h
Tmax [7, 10]: 1.7 ± 1.2 h
Tmax [7, 11]: 3 ± 1 h
CmaxSS, mean (±SD) [7, 9]: 2400 ± 200 ng/mL
CminSS, mean (±SD) [7, 9]: 1400 ± 300 ng/mL
Ctrough, mean (±SD) [7, 9]: 1600 ± 100 ng/mL
CmaxSS, mean (±SD) [7, 10]: 2600 ± 500 ng/mL
CminSS, mean (±SD) [7, 10]: 1600 ± 700 ng/mL
Ctrough, mean (±SD) [7, 10]: 1800 ± 700 ng/mL
CmaxSS, mean (±SD) [7, 11]: 2600 ± 500 ng/mL
CminSS, mean (±SD) [7, 11]: 1400 ± 300 ng/mL
Ctrough, mean (±SD) [7, 11]: 1600 ± 100 ng/mL
CmaxSS, mean (±SD) [7, 12]: 2600 ± 900 ng/mL
CminSS, mean (±SD) [7, 12]: 1300 ± 400 ng/mL
Ctrough, mean (±SD) [7, 12]: 1500 ± 300 ng/mL
CmaxSS, mean (±SD) [7, 13]: 2300 ± 400 ng/mL
CminSS, mean (±SD) [7, 13]: 1500 ± 500 ng/mL
Ctrough, mean (±SD) [7, 13]: 2000 ± 600 ng/mL
CmaxSS, mean (±SD) [7, 14]: 2500 ± 1300 ng/mL
CminSS, mean (±SD) [7, 14]: 1600 ± 1200 ng/mL
Ctrough, mean (±SD) [7, 14]: 2100 ± 300 ng/mL
incidence of increased alanine/aspartate aminotransferase levels ([2]; vs olaparib or niraparib): higher incidence
patients with dose reduction due to a TEAE [8]: 55%
patients with grade 3 or higher TEAEs [8]: 56%
patients with grade 3 or higher anemia [8]: 19%
maximum tolerated dose (MTD) ([6]; BID, combined with bevacizumab 15 mg/kg d1 q21d): 500 mg
safety concerns from the combination of rucaparib and bevacizumab ([6]; all dose cohorts): no new safety concerns
Anemia, grade 1: number of patients with an event [6, 15]: 1
Arthralgia, grade 1: number of patients with an event [6, 15]: 2 (2)
Arthralgia, grade 1: number of total events [6, 15]: 2 (2)
Cutaneous erythema, grade 1: number of patients with an event [6, 15]: 1
Fatigue, grade 1: number of patients with an event [6, 15]: 1
Feet paresthesia, grade 1: number of patients with an event [6, 15]: 1
Genital herpes, grade 1: number of patients with an event [6, 15]: 1
Genital herpes, grade 2: number of patients with an event [6, 15]: 1
Headache, grade 1: number of patients with an event [6, 15]: 1
Mucosal dryness, grade 1: number of patients with an event [6, 15]: 1
Nausea, grade 1: number of patients with an event [6, 15]: 1
Neuropathy, grade 1: number of patients with an event [6, 15]: 1
Transaminases increase, grade 1: number of patients with an event [6, 15]: 1
dose-limiting toxicities (DLTs) ([6]; rucaparib 400 mg BID + bevacizumab 15 mg/kg d1 q21d): No DLTs
Abdominal pain, grade 1: number of patients with an event [6, 16]: 1
Arthralgia, grade 1: number of patients with an event [6, 16]: 1
Bleeding gums, grade 1: number of patients with an event [6, 16]: 1
Diarrhea, grade 1: number of patients with an event [6, 16]: 1
Diarrhea, grade 1: number of total events [6, 16]: 3
Dysgeusia, grade 1: number of patients with an event [6, 16]: 1
Dysgeusia, grade 2: number of patients with an event [6, 16]: 1
Fatigue, grade 1: number of patients with an event [6, 16]: 1
Flushes, grade 1: number of patients with an event [6, 16]: 1
High cholesterol, grade 1: number of patients with an event [6, 16]: 1
High cholesterol, grade 2: number of patients with an event [6, 16]: 1
Hypertension, grade 2: number of patients with an event [6, 16]: 3 (3)
Hypertension, grade 2: number of total events [6, 16]: 3 (3)
Insomnia, grade 2: number of patients with an event [6, 16]: 1
Nausea, grade 1: number of patients with an event [6, 16]: 2 (2)
Nausea, grade 1: number of total events [6, 16]: 2 (2)
Transaminases increase, grade 1: number of patients with an event [6, 16]: 1
Vomiting, grade 1: number of patients with an event [6, 16]: 1
dose-limiting toxicities (DLTs) ([6]; rucaparib 500 mg BID + bevacizumab 15 mg/kg d1 q21d): No DLTs
ALT increase, grade 2: number of patients with an event [6, 17]: 1
ALT increase, grade 3: number of patients with an event [6, 17]: 1
AST increase, grade 2: number of patients with an event [6, 17]: 1
AST increase, grade 3: number of patients with an event [6, 17]: 1
Abdominal pain, grade 1: number of patients with an event [6, 17]: 1
Arthralgia, grade 1: number of patients with an event [6, 17]: 1
Arthralgia, grade 2: number of patients with an event [6, 17]: 1
Constipation, grade 2: number of patients with an event [6, 17]: 1
Depression, grade 1: number of patients with an event [6, 17]: 1
Depression, grade 1: number of total events [6, 17]: 2
Depression, grade 2: number of patients with an event [6, 17]: 1
Depression, grade 3: number of patients with an event [6, 17]: 1
Diarrhea, grade 1: number of patients with an event [6, 17]: 1
Dysgeusia, grade 1: number of patients with an event [6, 17]: 1
Epigastralgia, grade 1: number of patients with an event [6, 17]: 1
Fatigue, grade 1: number of patients with an event [6, 17]: 1
Fever, grade 2: number of patients with an event [6, 17]: 1
Hallucination, grade 3: number of patients with an event [6, 17]: 1
Headache, grade 1: number of patients with an event [6, 17]: 1
Lack of appetite, grade 1: number of patients with an event [6, 17]: 1
Limb pain, grade 1: number of patients with an event [6, 17]: 1
Mucositis, grade 1: number of patients with an event [6, 17]: 1
Nausea, grade 1: number of patients with an event [6, 17]: 3
Nausea, grade 1: number of total events [6, 17]: 4
Nausea, grade 2: number of patients with an event [6, 17]: 1
Nausea, grade 2: number of total events [6, 17]: 3
Neutrophils decreased, grade 2: number of patients with an event [6, 17]: 1
Skin bruises, grade 1: number of patients with an event [6, 17]: 1
Stranguria, grade 1: number of patients with an event [6, 17]: 1
Toothache, grade 1: number of patients with an event [6, 17]: 1
patients affected by DLTs ([6]; rucaparib 600 mg BID + bevacizumab 15 mg/kg d1 q21d): two out of three patients
